Measurements: ChEMBL document CHEMBL5329221, “A covalent fragment-based strategy targeting a novel cysteine to inhibit activity of mutant EGFR kinase” (RSC Med Chem, 2023)
pIC50: −log10 of the molar value. The source made the active and inactive calls. The rule behind the calls is not given here.

Experiments:
[1] = biological target: Epidermal growth factor receptor (Homo sapiens) (UniProt P00533); experiment: Inhibition of wild type human EGFR assessed as decrease in substrate phosphorylation using Srctide as substrate preincubated for 15 mins followed by substrate addition in presence of 1mM of ATP and measured after 45 mins by microplate reader analysis; conditions: time 60.0 min
Method in brief: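 Wild-type EGFR at 800 ng/mL was preincubated 15 min with 1 µM compound in 100 mM HEPES pH 7.4, 0.003% Brij-35, 0.004% Tween-20, 1 mM DTT. Then 1 mM ATP, 1.5 µM Srctide, 10 mM MgCl2 and 10 mM MnCl2 were added for 45 min. Mobility-shift read.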

[2] = biological target: T1, Epidermal growth factor receptor (Homo sapiens, UniProt P00533, C797S/L858R/T790M); experiment: Inhibition of N-terminal His6-tagged human EGFR L858R/T790M/C797S mutant expressed in Sf9 cells assessed as decrease in substrate phosphorylation using Ulight-JAK1 peptide as substrate incubated for 1.5 hrs in presence of ATP by TR-FRET based LANCE Ultra kinase assay
Method in brief: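 LANCE Ultra TR-FRET assay with 0.25 nM EGFR_TM, 1 µM ATP, 50 nM ULight-JAK1 peptide, 50 mM HEPES pH 7.5, 10 mM MgCl2, 5 mM MnCl2, 1 mM DTT, 0.015% Brij35, 5% DMSO, 1.5 h at 23°C. EDTA stop, Eu-anti-pTyr PT66, 1 h. Signal is the 665/620 nm ratio, normalised to no-protein controls. IC50 from a four-parameter fit, otherwise % inhibition at the top concentration.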

[3] = system: Epidermal growth factor receptor (Homo sapiens), P00533 [L858R]; experiment: Binding affinity to N-terminal His6-tagged human EGFR L858R mutant expressed in Sf9 cells at pH 7.4 assessed as covalent adduct at +277 Da formation at 0.3 to 1 uM incubated for 1 hrs by LC-MS analysis; conditions: dose 0.3-1 µM
Method in brief: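 EGFR (694-1022) L858R or L858R/C775S as N-terminal His-GST fusions from Sf9 cells, purified by Ni affinity then SEC. Each protein at 0.5 mg/ml was incubated with compound (0.3, 1 or 3 µM) in 20 mM Tris-HCl pH 7.5, 150 mM NaCl, 1 mM TCEP, 5% glycerol, 1 h at room temperature. SDS was added to 1% final, samples boiled 95°C 10 min, then UHPLC-MS.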

[4] = biological target: T1, Epidermal growth factor receptor; experiment: Inhibition of N-terminal His6-tagged human EGFR L858R/T790M/C797S mutant expressed in Sf9 cells assessed as decrease in substrate phosphorylation incubated for 45 mins using Srctide as substrate in presence of 5uM of ATP by microplate reader analysis
[5] = biological target: T1, Epidermal growth factor receptor; experiment: (§1) Inhibition of N-terminal His6-tagged human EGFR L858R/T790M/C797S mutant expressed in Sf9 cells assessed as decrease in substrate phosphorylation using Srctide as substrate preincubated for 60 mins followed by substrate addition in presence of 5uM of ATP and measured after 45 mins by microplate reader analysis
[6] = biological target: T1, Epidermal growth factor receptor; experiment: Inhibition of N-terminal His6-tagged human EGFR L858R/T790M/C797S mutant expressed in Sf9 cells assessed as decrease in substrate phosphorylation incubated for 45 mins using Srctide as substrate in presence of 1mM of ATP by microplate reader analysis
Method in brief: (§2)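 Compound in DMSO was preincubated 0, 20 or 60 min with 250 pg/µL EGFR_TM (residues 694-1022) in 20 mM HEPES pH 7.4, 5 mM MgCl2, 1 mM MnCl2, 0.003% Brij-35, 0.004% Tween-20, 2 mM DTT. […] EDTA stop; phosphorylation read by mobility-shift chip, ex 488/em 530 nm.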

[7] = biological target: T1, Epidermal growth factor receptor; experiment: as §1, with “20” for “60”, “1mM” for “5uM”; method in brief: as §2
[8] = biological target: T1, Epidermal growth factor receptor; experiment: as §1, with “1mM” for “5uM”; method in brief: as §2
[9] = system: Epidermal growth factor receptor (Homo sapiens), P00533 [L858R,T790M,C797S]; experiment: Inhibition of human EGFR T790M/C797S/L858R mutant assessed as decrease in substrate phosphorylation using Srctide as substrate preincubated for 15 mins followed by substrate addition in presence of 1mM of ATP and measured after 45 mins by microplate reader analysis; conditions: time 60.0 min
Method in brief: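 Compound at 1 µM final, 15 min preincubation with mutant EGFR in mutant-EGFR buffer (5 mM MgCl2, 1 mM MnCl2) at 200 ng/mL for T790M/C797S/L858R, 180 ng/mL for d746-750/T790M, and 350 ng/mL for d746-750/T790M/C797S. Then 1 mM ATP plus 1.5 µM Srctide for 45 min. Mobility-shift read.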

[10] = system: Epidermal growth factor receptor (Homo sapiens), P00533 [UNDEFINED MUTATION]; experiment: Inhibition of human EGFR d746-750 mutant assessed as decrease in substrate phosphorylation using Srctide as substrate preincubated for 15 mins followed by substrate addition in presence of 1mM of ATP and measured after 45 mins by microplate reader analysis; conditions: time 60.0 min
Method in brief: (§3)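 Panel format: compound at 1 µM final was preincubated 15 min with kinase in 20 mM HEPES pH 7.4, 5 mM MgCl2, 1 mM MnCl2, 0.003% Brij-35, 0.004% Tween-20, 2 mM DTT. ATP (1 mM) and Srctide (1.5 µM) were then added for 45 min. EDTA stop; mobility-shift read, ex 488/em 530 nm.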

[11] = system: Epidermal growth factor receptor (Homo sapiens), P00533 [L858R]; experiment: Inhibition of human EGFR L858R mutant assessed as decrease in substrate phosphorylation using Srctide as substrate preincubated for 15 mins followed by substrate addition in presence of 1mM of ATP and measured after 45 mins by microplate reader analysis; conditions: time 60.0 min; method in brief: as §3
[12] = biological target: MAP kinase-interacting serine/threonine-protein kinase 1 (Homo sapiens) (UniProt Q9BUB5); experiment: Inhibition of human MNK1 assessed as decrease in substrate phosphorylation using 5FAM-KKKVSRSGLYRSPSMPENLNRPR-COOH as substrate preincubated for 15 mins followed by substrate addition in presence of 1mM of ATP and measured after 45 mins by microplate reader analysis; conditions: time 60.0 min
MAP kinase-interacting serine/threonine-protein kinase 1 (Homo sapiens), sequence (Q9BUB5 whole entry, looked up): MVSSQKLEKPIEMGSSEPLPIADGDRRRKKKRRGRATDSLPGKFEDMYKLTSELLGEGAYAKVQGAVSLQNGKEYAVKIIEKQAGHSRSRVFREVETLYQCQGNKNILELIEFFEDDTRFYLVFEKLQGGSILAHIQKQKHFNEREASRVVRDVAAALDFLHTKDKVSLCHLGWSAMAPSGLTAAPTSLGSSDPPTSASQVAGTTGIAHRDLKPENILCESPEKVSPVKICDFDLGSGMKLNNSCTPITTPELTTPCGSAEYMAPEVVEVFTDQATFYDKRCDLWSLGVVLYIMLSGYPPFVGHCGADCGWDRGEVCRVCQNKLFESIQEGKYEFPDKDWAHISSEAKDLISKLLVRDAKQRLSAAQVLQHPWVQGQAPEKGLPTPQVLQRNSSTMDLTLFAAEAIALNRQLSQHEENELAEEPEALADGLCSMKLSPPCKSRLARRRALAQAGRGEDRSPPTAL
Method in brief: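 MNK1 at 440 ng/mL was preincubated 15 min with 1 µM compound in 100 mM HEPES pH 7.4, 0.003% Brij-35, 0.004% Tween-20, 1 mM DTT. Then 1 mM ATP, 1.5 µM FL-Peptide 10 and 10 mM MgCl2 were added for 45 min. Mobility-shift read.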

C=CC(=O)Nc1cc(-c2cn(C)c3ccccc23)ncn1
inhibition [1]: > 80% | pIC50 [2]: 6.05 | Activity [3]: inactive | pIC50 [4]: 6.22 | pIC50 [5]: 6.78 | pIC50 [6]: 5.89 | pIC50 [7]: 6.60 | pIC50 [8]: 6.82 | inhibition [9]: > 80% | inhibition [10]: > 80% | inhibition [11]: > 80% | inhibition [12]: 26.5%
